Laboratory results from ChEMBL document CHEMBL3621072, “Design, Virtual Screening, and Synthesis of Antagonists of αIIbβ3 as Antiplatelet Agents” (J Med Chem, 2015).
pIC50: −log10 of the molar value.

Biological target: T1, Integrin alpha-IIb/beta-3 (Homo sapiens, UniProt P05106+P08514)
Assay: Inhibition of FITC-labeled fibrinogen binding to integrin alpha2bbeta3 closed form in human washed platelets
Summary of the method: (§1)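 Suspension of washed human platelets; αIIbβ3 binding of fluorescein isothiocyanate-labeled fibrinogen (FITC-Fg) measured, inhibition by test compound expressed as IC50. Pure enantiomers tested.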

T1 sequence (P05106 27-788 limits assumed): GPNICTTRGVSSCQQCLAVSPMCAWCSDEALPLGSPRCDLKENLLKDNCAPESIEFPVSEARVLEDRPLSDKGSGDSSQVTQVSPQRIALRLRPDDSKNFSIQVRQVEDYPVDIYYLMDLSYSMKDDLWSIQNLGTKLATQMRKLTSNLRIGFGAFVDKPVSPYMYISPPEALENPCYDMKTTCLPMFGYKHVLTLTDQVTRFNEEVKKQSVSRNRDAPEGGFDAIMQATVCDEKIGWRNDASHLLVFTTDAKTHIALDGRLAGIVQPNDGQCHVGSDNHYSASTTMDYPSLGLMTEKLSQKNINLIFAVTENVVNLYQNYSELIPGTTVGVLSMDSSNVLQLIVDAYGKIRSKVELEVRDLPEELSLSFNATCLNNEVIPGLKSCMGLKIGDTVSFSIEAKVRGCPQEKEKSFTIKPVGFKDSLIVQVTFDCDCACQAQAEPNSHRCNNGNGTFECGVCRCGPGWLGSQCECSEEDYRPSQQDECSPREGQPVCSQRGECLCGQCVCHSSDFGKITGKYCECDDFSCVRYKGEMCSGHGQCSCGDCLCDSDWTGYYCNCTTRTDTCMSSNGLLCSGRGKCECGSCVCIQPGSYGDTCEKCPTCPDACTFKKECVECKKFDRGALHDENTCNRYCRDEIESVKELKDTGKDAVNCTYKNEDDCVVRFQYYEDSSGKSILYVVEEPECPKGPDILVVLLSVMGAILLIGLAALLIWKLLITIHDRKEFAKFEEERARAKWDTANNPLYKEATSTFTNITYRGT
T1 sequence (P08514 32-887 limits assumed): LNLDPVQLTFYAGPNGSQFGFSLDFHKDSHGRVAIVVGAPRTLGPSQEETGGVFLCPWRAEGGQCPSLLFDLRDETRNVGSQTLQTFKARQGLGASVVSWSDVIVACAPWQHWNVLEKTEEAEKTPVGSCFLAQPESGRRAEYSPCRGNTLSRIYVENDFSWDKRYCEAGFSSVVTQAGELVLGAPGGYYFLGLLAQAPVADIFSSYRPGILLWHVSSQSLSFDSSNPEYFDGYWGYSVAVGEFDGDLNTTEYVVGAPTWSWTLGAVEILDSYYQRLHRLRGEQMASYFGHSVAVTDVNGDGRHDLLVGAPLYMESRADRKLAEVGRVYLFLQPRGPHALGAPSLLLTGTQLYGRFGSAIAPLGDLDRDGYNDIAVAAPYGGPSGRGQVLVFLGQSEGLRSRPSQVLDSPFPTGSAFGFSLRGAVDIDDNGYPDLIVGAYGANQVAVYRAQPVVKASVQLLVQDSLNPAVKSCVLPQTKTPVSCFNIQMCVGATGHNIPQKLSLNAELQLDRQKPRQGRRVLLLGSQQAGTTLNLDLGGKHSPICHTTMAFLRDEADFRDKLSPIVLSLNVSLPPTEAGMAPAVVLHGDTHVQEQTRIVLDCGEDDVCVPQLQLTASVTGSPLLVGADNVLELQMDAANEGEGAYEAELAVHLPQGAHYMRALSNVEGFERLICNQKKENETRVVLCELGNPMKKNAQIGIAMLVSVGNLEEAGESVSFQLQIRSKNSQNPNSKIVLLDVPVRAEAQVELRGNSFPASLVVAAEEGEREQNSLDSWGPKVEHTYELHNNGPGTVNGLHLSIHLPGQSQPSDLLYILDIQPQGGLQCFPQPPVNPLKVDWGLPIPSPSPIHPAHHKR
T1 sequence (P08514 891-1039 limits assumed): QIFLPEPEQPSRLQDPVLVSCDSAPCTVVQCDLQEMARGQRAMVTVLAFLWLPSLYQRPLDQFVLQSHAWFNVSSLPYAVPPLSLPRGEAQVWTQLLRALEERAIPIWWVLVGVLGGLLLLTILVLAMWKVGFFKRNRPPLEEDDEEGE

In order of rising pIC50:
1. NCCC(=O)Nc1ccc2nc(N3CCNCC3)[nH]c(=O)c2c1  8.30
2. O=C(Nc1ccc2nc(N3CCNCC3)[nH]c(=O)c2c1)C1CCNCC1  8.42
3. NCCCC(=O)Nc1ccc2nc(N3CCNCC3)[nH]c(=O)c2c1  8.66

Biological target: T1, Integrin alpha-IIb/beta-3
Assay: Antagonist activity against integrin alpha2bbeta3 in human platelet rich plasma
Summary of the method: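 Human platelet-rich plasma, aggregation induced by ADP and followed by Born's light-transmission method. Inhibition of aggregation by the test compound is reported as IC50. Pure enantiomers tested.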

In order of rising pIC50:
1. CCc1nn2c(=O)cc(N3CCNCC3)nc2s1  4.89
2. N=C(N)c1ccc2cc(OC(=O)c3ccc(N=C(N)N)cc3)ccc2c1 [NAFAMOSTAT]  4.90

Biological target: T1, Integrin alpha-IIb/beta-3
Assay: Inhibition of FITC-labeled fibrinogen binding to integrin alpha2bbeta3 open form in human washed platelets
Summary of the method: as §1

In order of rising pIC50:
1. CCCCS(=O)(=O)N[C@H](CNC(=O)CCNC(=O)c1ccc2c(c1)CNCC2)C(=O)O  7.10
2. CCCCS(=O)(=O)N[C@@H](CNC(=O)CCNC(=O)c1ccc2c(c1)CNCC2)C(=O)O  7.21
3. O=C(CCNC(=O)c1ccc2c(c1)CNCC2)NC[C@@H](NS(=O)(=O)c1ccccc1)C(=O)O  9.02
4. O=C(CCNC(=O)c1ccc2c(c1)CNCC2)NC[C@H](NS(=O)(=O)c1ccccc1)C(=O)O  9.66
